From ChEMBL document CHEMBL1138022, “Structurally simplified macrolactone analogues of halichondrin B” (Bioorg Med Chem Lett, 2004)

What was measured:
DLD-1 = assay: In vitro inhibitory concentration required to inhibit the growth of DLD-1 cells under continuous exposure conditions for 3-4 days; type: functional, cell-based; conditions: Homo sapiens
Method in brief: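 Human colon cancer DLD-1 cells were exposed to compound continuously for 3–4 days and growth inhibition was measured. IC50 is given ± SEM, with n the number of experiments.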

P388 = assay: Fold resistance calculated as the inhibition concentration ratio between retrovirally transformed P388/VMDRC.04 and parental P388 cells; type: functional
Method in brief: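 P-glycoprotein-mediated efflux assessed in murine P388/VMDRC.04, a retrovirally transformed multidrug-resistant subline of P388/S leukemia cells, alongside parental P388 cells. Growth inhibition IC50 was measured in each line. Fold resistance is the IC50 ratio of P388/VMDRC.04 to parental P388.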

U-937 = assay: In vitro inhibitory concentration required to inhibit the growth of U937 cells was determined by mitotic block reversibility assay; type: functional; conditions: Homo sapiens
Method in brief: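 Reversibility assay in human histiocytic lymphoma U937 cells. After drug washout, flow cytometry scored whether a complete mitotic block was still maintained 10 h later.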

Structure (SMILES) | IC50 (DLD-1) [nM] | FR (P388) | IC99 (U-937) [µM]
C=C1C[C@@H]2CC[C@@]34C[C@@H]5O[C@@H]6C(O[C@H]7CC[C@H](CC(=O)O[C@@H]8[C@@H](OC)[C@H](C[C@@H](O)CO)O[C@H]8C[C@H]8O[C@@H](CC[C@@H]1O2)C[C@@H](C)C8=C)O[C@@H]7[C@@H]6O3)[C@H]5O4 | 1.4 | 8.8 | 0.03
C=C1C[C@@H]2CC[C@@]34C[C@@H]5O[C@@H]6C(O[C@H]7CC[C@H](CC(=O)O[C@@H]8[C@@H](OC)[C@@H](O)[C@H](CC(O)CO)O[C@H]8C[C@H]8O[C@@H](CC[C@@H]1O2)C[C@@H](C)C8=C)O[C@@H]7[C@@H]6O3)[C@H]5O4 (some centres undefined) | 19 | 23 | 0.053
C=C1C[C@@H]2CC[C@@]34C[C@@H]5O[C@@H]6C(O[C@H]7CC[C@H](CC(=O)O[C@@H]8[C@@H](OC)[C@H](CCC(=O)C(F)(F)F)O[C@H]8C[C@H]8O[C@@H](CC[C@@H]1O2)C[C@@H](C)C8=C)O[C@@H]7[C@@H]6O3)[C@H]5O4 | 0.67 | 4.5 | 0.03
C=C1C[C@@H]2CC[C@@]34C[C@@H]5O[C@@H]6C(O[C@H]7CC[C@H](CC(=O)O[C@H]8[C@@H](OC)[C@H](CC(O)CO)O[C@H]8C[C@H]8O[C@@H](CC[C@@H]1O2)C[C@@H](C)C8=C)O[C@@H]7[C@@H]6O3)[C@H]5O4 (some centres undefined) | > 1000 | – | –
C=C1C[C@@H]2CC[C@@]34C[C@@H]5O[C@@H]6C(O[C@H]7CC[C@H](CC(=O)O[C@@H]8[C@@H](C)[C@@H]9O[C@H](CO)[C@@H](O)C[C@@H]9O[C@H]8C[C@H]8O[C@@H](CC[C@@H]1O2)C[C@@H](C)C8=C)O[C@@H]7[C@@H]6O3)[C@H]5O4 | 3.4 | 12 | 0.22
C=C1C[C@@H]2CC[C@@]34C[C@@H]5O[C@@H]6C(O[C@H]7CC[C@H](CC(=O)O[C@@H]8[C@@H](OC)[C@@H]9OC(C)(C)OC[C@@H]9O[C@H]8C[C@H]8O[C@@H](CC[C@@H]1O2)C[C@@H](C)C8=C)O[C@@H]7[C@@H]6O3)[C@H]5O4 | 11 | 1.7 | > 1
C=C1C[C@@H]2CC[C@@]34C[C@@H]5O[C@@H]6C(O[C@H]7CC[C@H](CC(=O)O[C@@H]8[C@@H](OC)[C@H](O)[C@H](CO)O[C@H]8C[C@H]8O[C@@H](CC[C@@H]1O2)C[C@@H](C)C8=C)O[C@@H]7[C@@H]6O3)[C@H]5O4 | 2.6 | 8.5 | 0.3
C=C1C2C[C@@H]3O[C@@H](C[C@H](O)CO)[C@H](OC)[C@H]3OC(=O)C[C@H]3CC[C@@H]4OC5[C@H]6O[C@H]7C[C@](CC[C@H]8CC(=C)[C@H](CC[C@@H](C[C@H]1C)O2)O8)(OC6[C@H]4O3)O[C@H]57 | 6.4 | 8.2 | 0.1
C=C1C[C@@H]2CC[C@@]34C[C@@H]5O[C@@H]6C(O[C@H]7CC[C@H](CC(=O)O[C@@H]8[C@@H](OC)[C@H](O)[C@H](CCOC)O[C@H]8C[C@H]8O[C@@H](CC[C@@H]1O2)C[C@@H](C)C8=C)O[C@@H]7[C@@H]6O3)[C@H]5O4 | 1.8 | 1.6 | > 1
C=C1C[C@@H]2CC[C@@]34C[C@@H]5O[C@@H]6C(O[C@H]7CC[C@H](CC(=O)O[C@H]8C(CC9OC(CCC1O2)C[C@@H](C)C9=C)O[C@H]1C[C@H]2O[C@@]9(C[C@@H]%10O[C@]%11(C[C@H](C)[C@@H]%12O[C@H]([C@@H](O)C[C@@H](O)CO)C[C@@H]%12O%11)C[C@H](C)[C@@H]%10O9)C[C@H]2O[C@H]1[C@@H]8C)O[C@@H]7[C@@H]6O3)[C@H]5O4 (some centres undefined) | 0.74 | 2.8 | 0.025
C=C1C[C@@H]2CC[C@@]34C[C@@H]5O[C@@H]6C(O[C@H]7CC[C@H](CC(=O)O[C@@H]8[C@@H](OC)[C@@H](O)[C@H](CO)O[C@H]8C[C@H]8O[C@@H](CC[C@@H]1O2)C[C@@H](C)C8=C)O[C@@H]7[C@@H]6O3)[C@H]5O4 | 2 | 13 | 0.065
C=C1C[C@@H]2CC[C@@]34C[C@@H]5O[C@@H]6C(O[C@H]7CC[C@H](CC(=O)O[C@@H]8[C@@H](OC)[C@H](CO)O[C@@H]8C[C@H]8O[C@@H](CC[C@@H]1O2)C[C@@H](C)C8=C)O[C@@H]7[C@@H]6O3)[C@H]5O4 | > 1000 | – | –
C=C1C[C@@H]2CC[C@@]34C[C@@H]5O[C@@H]6C(O[C@H]7CC[C@H](CC(=O)O[C@@H]8[C@@H](OC)[C@@H](O)[C@H](CCO)O[C@H]8C[C@H]8O[C@@H](CC[C@@H]1O2)C[C@@H](C)C8=C)O[C@@H]7[C@@H]6O3)[C@H]5O4 | 1.8 | 12 | 0.1
C=C1C[C@@H]2CC[C@@]34C[C@@H]5O[C@@H]6C(O[C@H]7CC[C@H](CC(=O)O[C@@H]8[C@@H](OC)[C@H](O)[C@H](CCO)O[C@H]8C[C@H]8O[C@@H](CC[C@@H]1O2)C[C@@H](C)C8=C)O[C@@H]7[C@@H]6O3)[C@H]5O4 | 1.8 | 10 | 0.3
C=C1C[C@@H]2CC[C@@]34C[C@@H]5O[C@@H]6C(O[C@H]7CC[C@H](CC(=O)O[C@@H]8[C@@H](OCC)[C@@H](O)[C@H](CC(O)CO)O[C@H]8C[C@H]8O[C@@H](CC[C@@H]1O2)C[C@@H](C)C8=C)O[C@@H]7[C@@H]6O3)[C@H]5O4 (some centres undefined) | 490 | – | –
C=C1C[C@@H]2CC[C@@]34C[C@@H]5O[C@@H]6C(O[C@H]7CC[C@H](CC(=O)O[C@@H]8[C@@H](C)[C@H](O)[C@H](CCO)O[C@H]8C[C@H]8O[C@@H](CC[C@@H]1O2)C[C@@H](C)C8=C)O[C@@H]7[C@@H]6O3)[C@H]5O4 | 2.5 | 5.6 | 0.17
C=C1C[C@@H]2CC[C@@]34C[C@@H]5O[C@@H]6C(O[C@H]7CC[C@H](CC(=O)O[C@@H]8[C@H](OC)[C@H](CC(O)CO)O[C@H]8C[C@H]8O[C@@H](CC[C@@H]1O2)C[C@@H](C)C8=C)O[C@@H]7[C@@H]6O3)[C@H]5O4 (some centres undefined) | 220 | – | –
C=C1C[C@@H]2CC[C@@]34C[C@@H]5O[C@@H]6C(O[C@H]7CC[C@H](CC(=O)O[C@@H]8[C@@H](OC)[C@H](CCO)O[C@H]8C[C@H]8O[C@@H](CC[C@@H]1O2)C[C@@H](C)C8=C)O[C@@H]7[C@@H]6O3)[C@H]5O4 | 0.97 | 2.8 | 0.1
C=C1C[C@@H]2CC[C@@]34C[C@@H]5O[C@@H]6C(O[C@H]7CC[C@H](CC(=O)O[C@@H]8[C@@H](OC)[C@@H](O)CO[C@H]8C[C@H]8O[C@@H](CC[C@@H]1O2)C[C@@H](C)C8=C)O[C@@H]7[C@@H]6O3)[C@H]5O4 | > 1000 | – | –
C=C1C[C@@H]2CC[C@@]34C[C@@H]5O[C@@H]6C(O[C@H]7CC[C@H](CC(=O)O[C@@H]8[C@@H](OC)[C@@H](O)[C@@H](CC(O)CO)O[C@H]8C[C@H]8O[C@@H](CC[C@@H]1O2)C[C@@H](C)C8=C)O[C@@H]7[C@@H]6O3)[C@H]5O4 (some centres undefined) | 12 | 20 | 0.065
C=C1C[C@@H]2CC[C@@]34C[C@@H]5O[C@@H]6C(O[C@H]7CC[C@H](CC(=O)O[C@@H]8[C@@H](OC)[C@H](CO)O[C@H]8C[C@H]8O[C@@H](CC[C@@H]1O2)C[C@@H](C)C8=C)O[C@@H]7[C@@H]6O3)[C@H]5O4 | 1 | 2.8 | 0.1
C=C1C[C@@H]2CC[C@@]34C[C@@H]5O[C@@H]6C(O[C@H]7CC[C@H](CC(=O)O[C@@H]8[C@@H](OC)[C@H](C[C@@H](O)CC(O)CO)O[C@H]8C[C@H]8O[C@@H](CC[C@@H]1O2)C[C@@H](C)C8=C)O[C@@H]7[C@@H]6O3)[C@H]5O4 (some centres undefined) | 1.9 | 15 | 0.03
C=C1C[C@@H]2CC[C@@]34C[C@@H]5O[C@@H]6C(O[C@H]7CC[C@H](CC(=O)O[C@@H]8[C@@H](OC)[C@H](OC)[C@H](CCO)O[C@H]8C[C@H]8O[C@@H](CC[C@@H]1O2)C[C@@H](C)C8=C)O[C@@H]7[C@@H]6O3)[C@H]5O4 | 2.1 | 2.6 | > 1
